For 28 compounds, IC50, Selectivity ratio and inhibition results are on record in ChEMBL document CHEMBL4732155 (Eur J Med Chem, 2021).

The target of test [1] is T1, Transitional endoplasmic reticulum ATPase (Homo sapiens, UniProt P55072). The experiment in a line: Inhibition of His6-tagged p97 (unknown origin) expressed in Escherichia coli BL21 (DE3) assessed as reduction in ATPase activity measured after 60 mins by biomol green reagent based assay. In outline:
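His6-p97 expressed in E. coli BL21(DE3), purified by Ni-NTA and gel filtration (500–600 kDa fractions, ≥95% pure). Phosphate read by Biomol Green at 635 nm. Eight-dose titrations; IC50 from six replicates. Thiol tests added DTT or cysteine during preincubation.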
Target sequence in this assay (P55072 whole entry): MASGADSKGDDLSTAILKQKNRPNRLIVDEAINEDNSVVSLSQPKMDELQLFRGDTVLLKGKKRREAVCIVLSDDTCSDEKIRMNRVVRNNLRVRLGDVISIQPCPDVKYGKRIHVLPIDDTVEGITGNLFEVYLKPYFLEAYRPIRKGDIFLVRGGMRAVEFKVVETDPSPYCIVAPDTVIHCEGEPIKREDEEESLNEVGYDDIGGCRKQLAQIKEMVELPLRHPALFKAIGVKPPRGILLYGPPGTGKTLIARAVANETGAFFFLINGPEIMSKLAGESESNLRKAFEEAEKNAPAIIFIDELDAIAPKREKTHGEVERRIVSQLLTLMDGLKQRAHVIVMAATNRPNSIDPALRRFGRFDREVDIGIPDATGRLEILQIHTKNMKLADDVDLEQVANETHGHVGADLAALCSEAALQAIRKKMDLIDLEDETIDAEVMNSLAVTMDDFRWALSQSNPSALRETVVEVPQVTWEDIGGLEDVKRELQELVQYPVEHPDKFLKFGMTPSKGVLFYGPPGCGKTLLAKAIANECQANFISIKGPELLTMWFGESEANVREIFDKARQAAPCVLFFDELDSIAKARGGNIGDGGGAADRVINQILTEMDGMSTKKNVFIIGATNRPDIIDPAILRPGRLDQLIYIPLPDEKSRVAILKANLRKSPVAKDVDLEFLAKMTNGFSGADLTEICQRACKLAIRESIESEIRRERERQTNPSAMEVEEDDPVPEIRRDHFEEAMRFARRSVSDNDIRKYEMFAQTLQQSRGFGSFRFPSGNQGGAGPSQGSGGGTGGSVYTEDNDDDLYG

The nature of test [2]: Inhibition of proteasomal turnover of p97-independent ODD-luciferase reporter substrate in human HeLa cells incubated for 120 mins by luciferase reporter gene assay. It counts as functional, cell-based. The settings on record: 2 h. In outline: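 HeLa cells co-expressing UbG76V-GFP and ODD-Luc were seeded at 5000/well in clear DMEM with 2.5% FBS. They were pretreated with 4 μM MG132 for 60 min at 37 °C, washed with PBS, then given cycloheximide plus compound for 120 min at 37 °C and washed. GFP was read by high-content confocal imaging, then luminescence after 10 min with D-luciferin at r.t. IC50 was fitted from quadruplicates.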

Test [3] concerns the target T1, Transitional endoplasmic reticulum ATPase. Kind of test: Inhibition of p97 in human HeLa cells assessed as reduction in proteasomal turnover of p97-dependent reporter substrate UbG76V-GFP incubated for 120 mins by GFP fluorescence imaging.
Target sequence in this assay (P55072 whole entry): as above
A short description of test [4]: Inhibition of yeast Cdc48 T532C mutant assessed as reduction in ATPase activity measured after 60 mins by biomol green reagent based assay. More on the design: species or system Saccharomyces cerevisiae. In outline: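 Yeast Cdc48 ATPase activity with 200 μM ATP in Tris pH 7.4 buffer containing MgCl2, EDTA, TCEP and Triton X-100, 60 min at room temperature. Biomol Green read at 635 nm. Eight-dose titration; IC50 from six replicates.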

Test [5] in a line: Selectivity ratio of IC50 for antiproliferative activity against NMS-873-resistant human HCT-116 cells to IC50 for antiproliferative activity against human HCT-116 cells. It counts as functional.
In test [6] the target is T1, Transitional endoplasmic reticulum ATPase. The experiment in a line: Irreversible inhibition of p97 in human HeLa cells assessed as reduction in p97-dependent reporter substrate UbG76V-GFP degradation preincubated followed by washout and measured after 17 hrs by luciferase reporter gene assay. It counts as cell-based. Particulars: in the assay text read “GFP fluorescence assay” for “luciferase reporter gene assay”. In outline: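 HeLa cells expressing UbG76V-GFP/ODD-Luc, 5000 cells/well in DMEM with 2.5% FBS. Pretreated with 4 μM MG132 for 60 min at 37 °C, PBS-washed, then given cycloheximide plus compound for 120 min. After washout, GFP decay followed in cycloheximide for an additional 17 h. GFP read by high-content imaging; luciferase read with D-luciferin; quadruplicates.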
Target sequence in this assay (P55072 2-806 limits assumed): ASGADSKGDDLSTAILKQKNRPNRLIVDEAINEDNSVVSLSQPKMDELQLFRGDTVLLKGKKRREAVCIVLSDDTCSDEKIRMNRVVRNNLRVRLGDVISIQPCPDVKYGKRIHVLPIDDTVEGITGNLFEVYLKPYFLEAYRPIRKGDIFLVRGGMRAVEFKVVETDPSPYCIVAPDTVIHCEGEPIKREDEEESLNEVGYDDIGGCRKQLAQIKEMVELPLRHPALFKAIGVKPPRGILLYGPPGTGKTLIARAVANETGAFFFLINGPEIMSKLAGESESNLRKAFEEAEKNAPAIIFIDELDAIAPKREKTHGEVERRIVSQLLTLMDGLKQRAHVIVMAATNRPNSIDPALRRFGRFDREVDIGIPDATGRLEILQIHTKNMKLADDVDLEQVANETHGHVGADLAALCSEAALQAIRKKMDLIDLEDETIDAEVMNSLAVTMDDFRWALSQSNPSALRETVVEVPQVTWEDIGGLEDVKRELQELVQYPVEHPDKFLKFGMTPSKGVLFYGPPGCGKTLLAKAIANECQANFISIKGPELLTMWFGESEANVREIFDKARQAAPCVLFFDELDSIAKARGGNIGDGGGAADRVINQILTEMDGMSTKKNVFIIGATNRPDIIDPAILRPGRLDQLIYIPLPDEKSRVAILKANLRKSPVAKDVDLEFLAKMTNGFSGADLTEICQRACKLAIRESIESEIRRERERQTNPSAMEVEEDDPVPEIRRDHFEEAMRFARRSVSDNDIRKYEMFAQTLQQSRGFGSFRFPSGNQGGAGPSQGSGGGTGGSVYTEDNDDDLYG

Activity calls are given as the source filed them. The rule behind the calls is not given here. Where a SMILES comes first, the peptide text is derived from it. [ ]: non-standard residue; d: D form. The star is where a group is joined. Cbz = O=C(OCc1ccccc1)*

Consider `COc1ccc(/C=C/[N+](=O)[O-])cc1OC`, for which the IC50 in test [1] is 3.1 µM; in test [2] it was 1.8 µM; in test [3], 1.9 µM.

On to `C=CC(=O)Nc1ncnc2c1c(-c1ccc(-c3ccccc3)cc1)nn2C(C)(C)C`, for which the IC50 in test [1] was 2.8 µM; in test [2] it was > 30 µM; in test [3], 2.1 µM.

As for `CC(C)(C)n1nc(-c2ccc(-c3ccccc3)cc2)c2c(N)ncnc21`, the IC50 in test [1] is > 50 µM; in test [2], > 30 µM; in test [3], > 30 µM.

For `Cc1ccc(-c2c(C(=O)CCl)n(CCCO)c3ncnc(N)c23)cc1`, the IC50 turned out to be 3.9 µM in test [1], 4 µM in test [2] and 5.8 µM in test [3].

Take `CC(C)(C)n1nc(-c2ccccc2)c2c(N)ncnc21`: the IC50 was > 100 µM in test [1], > 30 µM in test [2], > 100 µM in test [4] and > 30 µM in test [3].

Consider `C=CC(=O)N(C(=O)C=C)c1ncnc2c1c(-c1ccccc1)nn2C(C)(C)C`, for which the IC50 in test [1] was 1.1 µM; in test [2], > 30 µM; in test [4], 26 µM; in test [3], 5.4 µM.

Turning to `CC(C)(C)n1nc(-c2ccc3ccccc3c2)c2c(N)ncnc21`, the IC50 in test [1] is > 100 µM; in test [2], > 30 µM; in test [4], > 100 µM; in test [3], > 30 µM.

As to `CNc1ncnc2c1c(-c1ccc3ccccc3c1)nn2C(C)(C)C`, the IC50 in test [1] is > 50 µM; in test [2], > 30 µM; in test [3], > 30 µM.

Regarding `CC1(C)C(N(O)C(=O)Nc2ccc(Cl)cc2)N(c2ccc(Cl)cc2)C(=O)N1CC(=O)N/N=C/C=C/c1ccc([N+](=O)[O-])o1` (stereo not given), the IC50 in test [1] is > 30 µM; in test [3], 3.7 µM.

As for `CC(C)(C)n1nc(-c2ccccc2)c2c(NC(=O)CCl)ncnc21`, the 50% inhibitory concentration (IC50) in test [1] is 4.5 µM; in test [2] it was > 30 µM; in test [4], 35 µM; in test [3] it was 31 µM.

On to `Cc1ccc(C(=O)C#Cc2ccccc2)cc1`, for which the results for the IC50 in test [1], in test [2] and in test [3] were 0.2 µM, 5.2 µM and 3.4 µM, respectively.

`Cc1cc(OCc2nnc(SC3CCCC3)n2-c2cccnc2)ccc1-c1ccc(S(C)(=O)=O)cc1`: the Selectivity ratio in test [5] turned out to be 4.5.

Take `O=[N+]([O-])/C=C/c1cccc([N+](=O)[O-])c1`: the IC50 was 1.2 µM in test [1], 4 µM in test [2] and 1.7 µM in test [3].

In the case of `COc1cc(/C=C/[N+](=O)[O-])ccc1OC(C)=O`, the IC50 in test [1] was determined as 3.6 µM; in test [2], 2.3 µM; in test [3] it was 5.7 µM.

Regarding `O=[N+]([O-])/C=C/c1c(F)c(F)c(F)c(F)c1F`, the values for the IC50 in test [1], in test [2] and in test [3] were 2.4 µM, 2.1 µM and 2.7 µM, respectively.

On to `C=CC(=O)N(C(=O)C=C)c1ncnc2c1c(-c1ccc(-c3ccccc3)cc1)nn2C(C)(C)C`, for which the IC50 is 0.9 µM in test [1], > 30 µM in test [2] and 6.1 µM in test [3].

As to `O=[N+]([O-])/C=C/c1cccnc1`, the results for the IC50 in test [1], in test [2] and in test [3] were 0.7 µM, 3 µM and 2.9 µM, respectively.

`C=CC(=O)Nc1ccc2ncnc(Nc3ccc(-c4ccccc4)cc3)c2c1`: the half-inhibitory concentration (IC50) worked out at 10 µM in test [1], 11 µM in test [2] and 18 µM in test [3].

As for `C=CC(=O)N(C(=O)C=C)c1ncnc2c1c(-c1ccc3ccccc3c1)nn2C(C)(C)C`, the IC50 in test [1] is 1.3 µM; in test [2], > 30 µM; in test [4], 22 µM; in test [3], 2.5 µM.

As to `O=[N+]([O-])/C=C/c1ccc(F)c(Br)c1`, the 50% inhibitory concentration (IC50) in test [1] was 1.7 µM; in test [2], 2 µM; in test [3], 1.8 µM.

In the case of `C=CC(=O)Nc1ncnc2c1c(-c1ccc3ccccc3c1)nn2C(C)(C)C`, the IC50 in test [1] is 3 µM; in test [2], > 30 µM; in test [4], 24 µM; in test [3], 2 µM.

In the case of `CC(C)C[C@@H](C=O)NC(=O)[C@@H](CC(C)C)NC(=O)[C@H](CC(C)C)NC(=O)OCc1ccccc1` (Cbz-Leu-[dL]-Leu-aldehyde), the inhibition result in test [6] is “inactive”.

Regarding `O=C(O)/C=C/c1ccc2c(c1)OCO2`, the IC50 in test [1], in test [2] and in test [3] was > 30 µM each time.

Turning to `COc1cc(/C=C/[N+](=O)[O-])ccc1OC(=O)c1ccccc1`, the figures for the IC50 in test [1], in test [2] and in test [3] were 2 µM, 10 µM and 5.7 µM, respectively.

Turning to `O=[N+]([O-])/C=C/c1ccc2c(c1)OCO2`, the IC50 in test [1] amounted to 1.7 µM; in test [2], 3.9 µM; in test [3] it was 1.6 µM.

For `CCC(=O)Oc1ccc(/C=C/[N+](=O)[O-])cc1OC`, the IC50 turned out to be 3.4 µM in test [1], 1.6 µM in test [2] and 4.3 µM in test [3].

For `COc1cc(/C=C/[N+](=O)[O-])ccc1O`, the IC50 turned out to be 13 µM in test [1], 5 µM in test [2] and 6.8 µM in test [3].

As to `Cc1ccc(-c2c(C(=O)CF)n(CCCO)c3ncnc(N)c23)cc1`, the IC50 in test [1] is > 30 µM; in test [2] it was 39 µM; in test [3], 47 µM.
